Reference: ChEMBL document CHEMBL1136045, “Synthesis, in vitro receptor binding, and in vivo evaluation of fluorescein and carbocyanine peptide-based optical contrast agents” (J Med Chem, 2002)
pIC50: −log10 of the molar value.

Columns and labels:
[1] = molecular target: Gastrin-releasing peptide receptor (Rattus norvegicus, UniProt P52500); experiment: In vitro binding affinity of [111In]DTPA-[Y4]-bombesin to bombesin receptor in the rat pancreatic acinar cell line, AR42J
Procedure, shortened: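 Competition binding on AR42-J rat pancreatic acinar cell membranes (~50 μg/well) with the tracer [111In]-DTPA-[P1,Y4]-bombesin and increasing concentrations of cold competitor. Buffer was 50 mM Tris-HCl pH 7.4, 5 mM MgCl2, 0.2 mg/mL BSA. Incubation 90 min at room temperature, then filtration and washing. Bound radioactivity was gamma-counted, and IC50 came from a four-parameter fit.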

[2] = molecular target: Somatostatin receptor; experiment: In vitro binding affinity of [111In]DTPA-[Y3]-octreotate to somatostatin receptor in the rat pancreatic tumor cell line, […]
Procedure, shortened: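 Competition binding on CA20948 rat pancreatic cell membranes with the tracer [111In]-DTPA-[Y3]-octreotate and increasing concentrations of unlabeled competitor. Incubation 90 min at room temperature, then filtration and buffer washes. Filter-bound radioactivity was gamma-counted, and IC50 came from a four-parameter curve fit. Specific activity of the radiolabeled peptide was >1400 Ci/mmol.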

Sequence of Gastrin-releasing peptide receptor (P52500 whole entry): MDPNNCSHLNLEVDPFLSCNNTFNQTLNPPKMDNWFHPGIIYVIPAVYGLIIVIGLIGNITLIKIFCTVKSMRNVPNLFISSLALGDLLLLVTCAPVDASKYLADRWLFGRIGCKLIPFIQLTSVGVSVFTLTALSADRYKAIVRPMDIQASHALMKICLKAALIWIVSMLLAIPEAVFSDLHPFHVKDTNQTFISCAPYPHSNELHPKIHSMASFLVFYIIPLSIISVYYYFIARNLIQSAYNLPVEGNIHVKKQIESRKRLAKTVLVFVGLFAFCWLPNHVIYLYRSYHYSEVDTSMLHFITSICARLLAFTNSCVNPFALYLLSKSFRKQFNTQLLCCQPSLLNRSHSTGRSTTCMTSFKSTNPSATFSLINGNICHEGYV

Row | SMILES | pIC50 [1] | IC50 [2] [nM]
1 | CSCC[C@H](NC(=O)[C@H](CC(C)C)NC(=O)[C@H](Cc1c[nH]cn1)NC(=O)CNC(=O)[C@@H](NC(=O)[C@H](C)NC(=O)[C@H](Cc1c[nH]c2ccccc12)NC(=O)[C@H](CCC(N)=O)NC(=O)[C@H](CC(N)=O)NC(=O)CNC(=O)[C@H](Cc1ccc(O)cc1)NC(=O)[C@H](CCCN=C(N)N)NC(=O)[C@H](CCC(N)=O)NC(=O)[C@@H]1CCCN1C(=O)CN(CCN(CCN(CC(=O)O)CC(=O)O)CC(=O)O)CC(=O)O)C(C)C)C(N)=O | 8.33 | 
2 | CSCC[C@H](NC(=O)[C@H](CC(C)C)NC(=O)[C@H](Cc1c[nH]cn1)NC(=O)CNC(=O)[C@@H](NC(=O)[C@H](C)NC(=O)[C@H](Cc1c[nH]c2ccccc12)NC(=O)[C@H](CCC(N)=O)NC(=S)Nc1ccc2c(c1)C(=O)OC21c2ccc(O)cc2Oc2cc(O)ccc21)C(C)C)C(N)=O | 8.49 | 
3 | C[C@@H](O)[C@H](NC(=O)[C@H]1CSSC[C@H](NC(=O)[C@H](N)Cc2ccccc2)C(=O)N[C@@H](Cc2ccc(O)cc2)C(=O)N[C@H](Cc2c[nH]c3ccccc23)C(=O)N[C@@H](CCCCN)C(=O)N[C@H]([C@@H](C)O)C(=O)N1)C(=O)O |  | 0.6
4 | C[C@@H](O)[C@@H](CO)NC(=O)[C@H]1CSSC[C@H](NC(=O)[C@H](N)Cc2ccccc2)C(=O)N[C@@H](Cc2ccc(O)cc2)C(=O)N[C@H](Cc2c[nH]c3ccccc23)C(=O)N[C@@H](CCCCN)C(=O)N[C@H]([C@@H](C)O)C(=O)N1 |  | 0.4
5 | CSCC[C@H](NC(=O)[C@H](CC(C)C)NC(=O)[C@H](Cc1c[nH]cn1)NC(=O)CNC(=O)[C@@H](NC(=O)[C@H](C)NC(=O)[C@H](Cc1c[nH]c2ccccc12)NC(=O)[C@H](CCC(N)=O)NC(=O)CNC(=O)[C@H](CO)NC(=O)CNC(=O)[C@H](CCCCNC(=S)Nc1ccc2c(c1)C(=O)OC21c2ccc(O)cc2Oc2cc(O)ccc21)NC(=S)Nc1ccc2c(c1)C(=O)OC21c2ccc(O)cc2Oc2cc(O)ccc21)C(C)C)C(N)=O | 7.69 | 
6 | CSCC[C@H](NC(=O)[C@H](CC(C)C)NC(=O)[C@H](Cc1c[nH]cn1)NC(=O)CNC(=O)[C@@H](NC(=O)[C@H](C)NC(=O)[C@H](Cc1c[nH]c2ccccc12)NC(=O)[C@H](CCC(N)=O)NC(=O)[C@H](CCCCNC(=O)CN(CCN(CCN(CC(=O)O)CC(=O)O)CC(=O)O)CC(=O)O)NC(=O)CN(CCN(CCN(CC(=O)O)CC(=O)O)CC(=O)O)CC(=O)O)C(C)C)C(N)=O | 6.62 | 
7 | CSCC[C@H](NC(=O)[C@H](CC(C)C)NC(=O)[C@H](Cc1c[nH]cn1)NC(=O)CNC(=O)[C@@H](NC(=O)[C@H](C)NC(=O)[C@H](Cc1c[nH]c2ccccc12)NC(=O)[C@H](CCC(N)=O)NC(=O)[C@H](CCCCNC(=O)CN(CCN(CCN(CC(=O)O)CC(=O)O)CC(=O)O)CC(=O)O)NC(=S)Nc1ccc2c(c1)C(=O)OC21c2ccc(O)cc2Oc2cc(O)ccc21)C(C)C)C(N)=O | 7.70 | 
8 | CSCC[C@H](NC(=O)[C@H](CC(C)C)NC(=O)[C@H](Cc1c[nH]cn1)NC(=O)CNC(=O)[C@@H](NC(=O)[C@H](C)NC(=O)[C@H](Cc1c[nH]c2ccccc12)NC(=O)[C@H](CCC(N)=O)NC(=O)[C@H](CCCCNC(=S)Nc1ccc2c(c1)C(=O)OC21c2ccc(O)cc2Oc2cc(O)ccc21)NC(=O)CN(CCN(CCN(CC(=O)O)CC(=O)O)CC(=O)O)CC(=O)O)C(C)C)C(N)=O | 6.56 | 
9 | CSCC[C@H](NC(=O)[C@H](CC(C)C)NC(=O)[C@H](Cc1c[nH]cn1)NC(=O)CNC(=O)[C@@H](NC(=O)[C@H](C)NC(=O)[C@H](Cc1c[nH]c2ccccc12)NC(=O)[C@H](CCC(N)=O)NC(=O)[C@H](CCCCNC(=S)Nc1ccc2c(c1)C(=O)OC21c2ccc(O)cc2Oc2cc(O)ccc21)NC(=S)Nc1ccc2c(c1)C(=O)OC21c2ccc(O)cc2Oc2cc(O)ccc21)C(C)C)C(N)=O | 8.02 | 
10 | CSCC[C@H](NC(=O)[C@H](CC(C)C)NC(=O)[C@H](Cc1c[nH]cn1)NC(=O)CNC(=O)[C@@H](NC(=O)[C@H](C)NC(=O)[C@H](Cc1c[nH]c2ccccc12)NC(=O)[C@H](CCC(N)=O)NC(=O)[C@H](CCCCNC(=O)CN1CCN(CC(=O)O)CCN(CC(=O)O)CCN(CC(=O)O)CC1)NC(=S)Nc1ccc2c(c1)C(=O)OC21c2ccc(O)cc2Oc2cc(O)ccc21)C(C)C)C(N)=O | 7.82 | 
11 | C[C@@H](O)[C@H](NC(=O)[C@H]1CSSC[C@H](NC(=O)[C@@H](Cc2ccccc2)/N=C(/S)Nc2ccc3c(c2)C(=O)OC32c3ccc(O)cc3Oc3cc(O)ccc32)C(=O)N[C@@H](Cc2ccc(O)cc2)C(=O)N[C@H](Cc2c[nH]c3ccccc23)C(=O)N[C@@H](CCCCN)C(=O)N[C@H]([C@@H](C)O)C(=O)N1)C(=O)O |  | 9.9
12 | C[C@@H](O)[C@H](NC(=O)[C@H]1CSSC[C@H](NC(=O)[C@@H](Cc2ccccc2)NC(=O)C(CCCC/N=C(\S)Nc2ccc3c(c2)C(=O)OC32c3ccc(O)cc3Oc3cc(O)ccc32)NC(=O)CN(CCN(CCN(CC(=O)O)CC(=O)O)CC(=O)O)CC(=O)O)C(=O)N[C@@H](Cc2ccc(O)cc2)C(=O)N[C@H](Cc2c[nH]c3ccccc23)C(=O)N[C@@H](CCCCN)C(=O)N[C@H]([C@@H](C)O)C(=O)N1)C(=O)O (stereo not given in full) |  | 10.3
13 | C[C@@H](O)[C@H](NC(=O)[C@H]1CSSC[C@H](NC(=O)[C@@H](Cc2ccccc2)NC(=O)C(CCCCNC(=O)CN(CCN(CCN(CC(=O)O)CC(=O)O)CC(=O)O)CC(=O)O)/N=C(\S)Nc2ccc3c(c2)C(=O)OC32c3ccc(O)cc3Oc3cc(O)ccc32)C(=O)N[C@@H](Cc2ccc(O)cc2)C(=O)N[C@H](Cc2c[nH]c3ccccc23)C(=O)N[C@@H](CCCCN)C(=O)N[C@H]([C@@H](C)O)C(=O)N1)C(=O)O (stereo not given in full) |  | 71.3
14 | C[C@@H](O)[C@H](NC(=O)[C@H]1CSSC[C@H](NC(=O)[C@@H](Cc2ccccc2)NC(=O)C(CCCCN)/N=C(\S)Nc2ccc3c(c2)C(=O)OC32c3ccc(O)cc3Oc3cc(O)ccc32)C(=O)N[C@@H](Cc2ccc(O)cc2)C(=O)N[C@H](Cc2c[nH]c3ccccc23)C(=O)N[C@@H](CCCCN)C(=O)N[C@H]([C@@H](C)O)C(=O)N1)C(=O)O (stereo not given in full) |  | 6.4

The next lines start with the values.

Row | pIC50 [1] | IC50 [2] [nM] | SMILES
15 | 8.02 |  | CSCC[C@H](NC(=O)[C@H](CC(C)C)NC(=O)[C@H](Cc1c[nH]cn1)NC(=O)CNC(=O)[C@@H](NC(=O)[C@H](C)NC(=O)[C@H](Cc1c[nH]c2ccccc12)NC(=O)[C@H](CCC(N)=O)NC(=O)CNC(=O)[C@H](CO)NC(=O)CNC(=O)[C@@H](N)CCCCNC(=S)Nc1ccc2c(c1)C(=O)OC21c2ccc(O)cc2Oc2cc(O)ccc21)C(C)C)C(N)=O
16 | 8.24 |  | CSCC[C@H](NC(=O)[C@H](CC(C)C)NC(=O)[C@H](Cc1c[nH]cn1)NC(=O)CNC(=O)[C@@H](NC(=O)[C@H](C)NC(=O)[C@H](Cc1c[nH]c2ccccc12)NC(=O)[C@H](CCC(N)=O)NC(=O)[C@H](CCCCN)NC(=S)Nc1ccc2c(c1)C(=O)OC21c2ccc(O)cc2Oc2cc(O)ccc21)C(C)C)C(N)=O
17 | 8.32 |  | CSCC[C@H](NC(=O)[C@H](CC(C)C)NC(=O)[C@H](Cc1c[nH]cn1)NC(=O)CNC(=O)[C@@H](NC(=O)[C@H](C)NC(=O)[C@H](Cc1c[nH]c2ccccc12)NC(=O)[C@H](CCC(N)=O)NC(=O)[C@@H](N)CCCCNC(=O)CN(CCN(CCN(CC(=O)O)CC(=O)O)CC(=O)O)CC(=O)O)C(C)C)C(N)=O
18 | 6.39 |  | CSCC[C@H](NC(=O)[C@H](CC(C)C)NC(=O)[C@H](Cc1c[nH]cn1)NC(=O)CNC(=O)[C@@H](NC(=O)[C@H](C)NC(=O)[C@H](Cc1c[nH]c2ccccc12)NC(=O)[C@H](CCC(N)=O)NC(=O)[C@H](CCCCN)NC(=O)CN(CCN(CCN(CC(=O)O)CC(=O)O)CC(=O)O)CC(=O)O)C(C)C)C(N)=O
19 | 8.24 |  | CSCC[C@H](NC(=O)[C@H](CC(C)C)NC(=O)[C@H](Cc1c[nH]cn1)NC(=O)CNC(=O)[C@@H](NC(=O)[C@H](C)NC(=O)[C@H](Cc1c[nH]c2ccccc12)NC(=O)[C@H](CCC(N)=O)NC(=O)[C@@H](N)CCCCNC(=S)Nc1ccc2c(c1)C(=O)OC21c2ccc(O)cc2Oc2cc(O)ccc21)C(C)C)C(N)=O
20 | 8.32 |  | CSCC[C@H](NC(=O)[C@H](CC(C)C)NC(=O)[C@H](Cc1c[nH]cn1)NC(=O)CNC(=O)[C@@H](NC(=O)[C@H](C)NC(=O)[C@H](Cc1c[nH]c2ccccc12)NC(=O)[C@H](CCC(N)=O)NC(=O)CNC(=O)[C@H](CO)NC(=O)CNC(=O)[C@@H](N)CCCCN)C(C)C)C(N)=O
21 | 7.81 |  | CSCC[C@H](NC(=O)[C@H](CC(C)C)NC(=O)[C@H](Cc1c[nH]cn1)NC(=O)CNC(=O)[C@@H](NC(=O)[C@H](C)NC(=O)[C@H](Cc1c[nH]c2ccccc12)NC(=O)[C@H](CCC(N)=O)NC(=O)CNC(=O)[C@H](CO)NC(=O)CNC(=O)[C@H](CCCCN)NC(=S)Nc1ccc2c(c1)C(=O)OC21c2ccc(O)cc2Oc2cc(O)ccc21)C(C)C)C(N)=O
22 | 8.04 |  | CSCC[C@H](NC(=O)[C@H](CC(C)C)NC(=O)[C@H](Cc1c[nH]cn1)NC(=O)CNC(=O)[C@@H](NC(=O)[C@H](C)NC(=O)[C@H](Cc1c[nH]c2ccccc12)NC(=O)[C@H](CCC(N)=O)NC(=O)CNC(=O)[C@H](CO)NC(=O)CNC(=S)Nc1ccc2c(c1)C(=O)OC21c2ccc(O)cc2Oc2cc(O)ccc21)C(C)C)C(N)=O
23 | 7.55 |  | CSCC[C@H](NC(=O)[C@H](CC(C)C)NC(=O)[C@H](Cc1cnc[nH]1)NC(=O)CNC(=O)[C@@H](NC(=O)[C@H](C)NC(=O)[C@H](Cc1c[nH]c2ccccc12)NC(=O)[C@@H](N)CCC(N)=O)C(C)C)C(N)=O
24 | 8.12 |  | CSCC[C@H](NC(=O)[C@H](CC(C)C)NC(=O)[C@H](Cc1c[nH]cn1)NC(=O)CNC(=O)[C@@H](NC(=O)[C@H](C)NC(=O)[C@H](Cc1c[nH]c2ccccc12)NC(=O)[C@H](CCC(N)=O)NC(=O)CNC(=O)[C@H](CO)NC(=O)CN)C(C)C)C(N)=O
25 | 7.98 |  | CSCC[C@H](NC(=O)[C@H](CC(C)C)NC(=O)[C@H](Cc1c[nH]cn1)NC(=O)CNC(=O)[C@@H](NC(=O)[C@H](C)NC(=O)[C@H](Cc1c[nH]c2ccccc12)NC(=O)[C@H](CCC(N)=O)NC(=O)[C@@H](N)CCCCN)C(C)C)C(N)=O
